Rce1 inhib = inhibitors of yeast Ras-converting enzyme | AID 2563 | 290,000 compounds, 0.27% hits | yeast membranes, quenched prenylated peptide cleavage fluorescence | calls only | Q03530;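 active means fall in fluorescence gain of 50% or more versus controls, with final raw signal at or below 3038400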;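 further: plate controls were neutral control wells for no effect and wells lacking membranes for full effect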
CR mimetic SO = yeast age-related superoxide inhibition as caloric restriction mimetic; 330,000 compounds, 0.18% hits; superoxide response (% of plate mean), % at 10 µM; S. cerevisiae aged cells, superoxide DHE fluorescence; hits give low values;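 active means superoxide response under a set limit, about three screen SD below normal, cut at about 65% in these data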;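 further: yeast aged for seven days with compound at 30 °C before DHE staining; 100% = average MFI of all compound-treated wells on the plate with controls excluded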
T cell HTS = T cell immune modulators affecting CD8 T cell-vesicle binding; 2C CD8+ T cell-vesicle binding, flow cytometry; hits give low values; response (vesicle binding), % at 7 µM; 330,000 compounds, 0.068% hits; AID 2052;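 active means response, share of CD8 T cells binding vesicles, and their 90th percentile fluorescence all below set limits, cut at about 80% in these data, passing the limit was not always enough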;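 further: values below 100% mean blocked vesicle binding to the CD8+ T cells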
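Benchmarks: naked versus QL9-loaded vesicles / Assay system: purified 2C TCR transgenic mouse naive CD8+ T cells / Technique: high-throughput flow cytometry with anti-B7-1 and anti-CD8 staining / Timing: Cell–vesicle co-incubation 1.5 h at 37 °C, staining 20 min on ice / Read-out: percent CD8+ FL2 mean versus row control / Probe or stimulus: QL9-loaded Drosophila micro-vesicles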
beta cell repl = inducers of beta-cell replication in MIN6 cells; proliferation, % at 10 µM; MIN6 cells proliferation, ATPlite luminescence, 48 h; cells starved in 0.2% serum; 100% = growth in 10% serum; AID 2380; 330,000 compounds, 0.29% hits;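 active means compounds whose signal lies at least 3.5 SD above the mean of all wells on their plate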;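 further: 0% = DMSO-treated cells in low-serum medium and 100% = 10% serum control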
V-ATPase pHluor = yeast V-ATPase proton transport regulation by pHLuorin; S. cerevisiae, pHLuorin cytosolic pH fluorescence; response, % at 10 µM; 350,000 compounds, 0.37% hits; AID 504577; in the data active means response mostly above about 7.3%, no sharp cut-off; inactive means mostly below about 5.4%; further: actives read high
KLK7 zymogen act = activates the human kallikrein-7 zymogen; AID 652039; activation, % at 7 µM; purified proKLK7, EDANS-DABCYL substrate fluorescence; 100% is mature enzyme control, 0% vehicle; 370,000 compounds, 0.9% hits; P49862;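 active means activation above the mean of all tested compounds plus 3 SD, computed per campaign excluding outliers beyond control limits, cut at about 13% in these data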
Target sequence (P49862 whole entry, looked up): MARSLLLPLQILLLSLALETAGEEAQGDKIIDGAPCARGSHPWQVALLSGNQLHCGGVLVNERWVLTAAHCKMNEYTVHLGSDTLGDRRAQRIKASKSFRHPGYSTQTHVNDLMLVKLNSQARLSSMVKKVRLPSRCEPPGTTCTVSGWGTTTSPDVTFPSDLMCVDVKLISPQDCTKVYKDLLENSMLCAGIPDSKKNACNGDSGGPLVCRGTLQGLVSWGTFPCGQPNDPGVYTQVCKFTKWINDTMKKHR
VATPase regulator = regulators of yeast V-ATPase proton transport; shares compounds with V-ATPase pHluor; S. cerevisiae pHLuorin cytosolic pH; response, % at 10 µM; 980 compounds, 2% hits; AID 602197; in the data active means response above about 24%;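 further: plate controls were vehicle wells for no effect and positive control wells for full effect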
An asterisk follows results filed as active; i = inactive; . = no result given. The list is not random: actives were taken first. Their share in the collection is about 1.9%.

SMILES	Rce1 inhib	CR mimetic SO	T cell HTS	beta cell repl	V-ATPase pHluor	KLK7 zymogen act	VATPase regulator
CCc1ccc(Nc2nc(N)nc(CSc3nc4ccccc4s3)n2)cc1	i	96	451	-5	1	0	.
COc1cc(OC)c(C(=O)OCC(=O)Nc2nnc(-c3ccccc3)o2)cc1OC	.	113	190	-2	12*	0	3
OC[C@@H]1CN(Cc2ccc(F)cc2)C[C@H](n2cnc3c(N4CCN(c5ccccc5)CC4)ncnc32)O1	.	.	.	.	.	0	.
CCCCCCCCNC(=O)c1cccnc1SCC(=O)Nc1ccccc1OC	i	98	224	2	16*	0	-8
Cc1c(NC(=O)C(C)OC(=O)COc2ccccc2)c(=O)n(-c2ccccc2)n1C (configuration not stated)	i	99	272	1	-4	0	.
COc1ccc2c(c1)C(c1ccc(C)o1)=NNC(c1cccnc1)=N2	i	104	145	0	8.6*	-1	6
CC(=O)Nc1ccc(NC(=O)c2ccc(C)c(S(=O)(=O)Nc3cccc(C)c3)c2)cc1	i	90	136	2	10*	0	0
O=C(COC(=O)c1c(Cl)cccc1Cl)NCC1CCCO1 (configuration not stated)	i	88	259	5	12*	1	0
O=C(Nc1ccccc1)C1Cc2c(-c3ccco3)ccnc2O1 (configuration not stated)	.	.	.	.	.	0	.
Cc1cc(=O)cc(C)n1-c1ccc(Cl)cc1	i	94	579	-2	2	0	3
COc1ccc2sc3ccccc3c(=O)c2c1	i	89	238	0	-3	-7	.
COc1ccc(-n2c(C)cc(C(=O)CN3C(=O)NC4(CCCc5sccc54)C3=O)c2C)cc1 (configuration not stated)	.	109	384	-5	10*	-1	-1
COc1ccc(-c2cc(=O)oc3c(C)c(OCC(=O)N(C)C)ccc23)cc1	i	90	397	0	1	2	.
CCc1nc2ccccc2c(=O)n1/N=C/c1ccc(OC)cc1	i	89	511	-1	5	0	.
C=CCN(c1ccccc1)S(=O)(=O)c1cccc(C(=O)Nc2nnc(SCC)s2)c1	i	102	346	-2	11*	0	-1
COc1nn(-c2nc(-c3ccccc3)cc(C(F)(F)F)n2)cc1[N+](=O)[O-]	i	103	104	0	17*	0	0
COC(=O)[C@]12C=CCN1[C@@H](c1ccc(Cl)cc1)c1c(c3ccccc3n1S(=O)(=O)c1ccc(C)cc1)C2	.	.	.	.	.	-3	.
CCc1ccc(-c2cc(C(=O)NCCCn3ccnc3)c3ccccc3n2)s1	i	91	i	-4	.	.	.
CC(SCc1ccccc1)C(=O)Nc1ccccc1Br (configuration not stated)	i	105	204	-2	11*	1	-3
O=C(Nc1ccccc1N1CCOCC1)c1ccc([N+](=O)[O-])o1	i	114	i	-6	25*	0	90*
C[C@H]1NC(=O)[C@@]2(C)[C@H](c3ccccc3)[C@H]3COc4ccccc4[C@@H]3N2C1=O	.	98	253	1	-3	0	.
O=C1CN(C(=O)CSc2nc3ccccc3c(=O)n2CC2CCCO2)c2ccccc2N1 (configuration not stated)	i	87	179	0	11*	-1	-1
COc1cc2c(=O)n(CCC(=O)NCC3CCCO3)c(=O)n(CC(=O)Nc3ccc(C)cc3)c2cc1OC (configuration not stated)	i	92	190	0	-5	1	.
Cc1c(C(=O)N2CCCC2)sc(NC(=O)c2ccc(Cl)cc2)c1C#N	i	106	327	-3	1	0	.
CC[C@]12c3[nH]c4ccc(Cl)cc4c3CCN1C(=O)[C@@H](CC(=O)NC(C)(C)C)C[C@@H]2C(=O)N1CCN(C(=O)c2ccco2)CC1	.	95	.	.	0	0	.
COc1ccc(Nc2nc(-c3cccnc3)cs2)c(OC)c1	i	100	154	-2	9.1*	-1	3
CC(C)c1ccc(C(=O)OCC(=O)Nc2cccc(S(=O)(=O)NC3=NCCC3)c2)cc1	.	.	.	.	7.2*	1	1

Source: PubChem BioAssay
